This passage reports CI results from ChEMBL document CHEMBL4145462, “Nitrogen-containing ecdysteroid derivatives vs. multi-drug resistance in cancer: Preparation and antitumor activity of oximes, oxime ethers and a lactam” (Eur J Med Chem, 2018).

Structures are written as SMILES.

The nature of the first assay: Synergistic cytotoxicity against mouse L5178 cells expressing human ABCB1 assessed as combination index at ED50 using 7.5:1 test compound to doxorubicin ratio after 48 hrs by MTT-based checkerboard microplate method. It counts as functional. An outline of the steps: (§1)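 Checkerboard microplate combinations of compound with doxorubicin at constant molar ratios. 5 × 10^4 cells/well in McCoy's 5A, 48 h at 37°C, 5% CO2. MTT added to 0.5 mg/mL final for 4 h, SDS/HCl overnight, OD read at 540 and 630 nm. Combination indices derived per ratio for 50%, 75% and 90% growth inhibition by median-effect analysis.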
In the case of `CC(C)(O)CC[C@H]1OC(C)(C)O[C@]1(C)[C@H]1CC=C2C3=CC(=O)N[C@@H]4C[C@H]5OC(C)(C)O[C@H]5C[C@]4(C)[C@H]3CC[C@@]21C`, the CI was 0.24.

The nature of another assay: Synergistic cytotoxicity against mouse L5178 cells expressing human ABCB1 assessed as combination index at ED75 using 7.5:1 test compound to doxorubicin ratio after 48 hrs by MTT-based checkerboard microplate method. The assay is classed as functional. An outline of the steps: as §1
`CC(C)(O)CC[C@H]1OC(C)(C)O[C@]1(C)[C@H]1CC=C2C3=CC(=O)N[C@@H]4C[C@H]5OC(C)(C)O[C@H]5C[C@]4(C)[C@H]3CC[C@@]21C`: the CI came out at 0.15.

A short description of a further assay: Synergistic cytotoxicity against mouse L5178 cells expressing human ABCB1 assessed as combination index at ED90 using 7.5:1 test compound to doxorubicin ratio after 48 hrs by MTT-based checkerboard microplate method. It counts as functional. A digest of the protocol:
as §1
Take `CC(C)(O)CC[C@H]1OC(C)(C)O[C@]1(C)[C@H]1CC=C2C3=CC(=O)N[C@@H]4C[C@H]5OC(C)(C)O[C@H]5C[C@]4(C)[C@H]3CC[C@@]21C`: the CI was 0.1.

The nature of the next assay: Synergistic cytotoxicity against mouse L5178 cells assessed as combination index at ED50 using 37.5:1 test compound to doxorubicin ratio after 48 hrs by MTT-based checkerboard microplate method. It counts as functional. An outline of the steps:
as §1
As to `CC(C)(O)CC[C@H]1OC(C)(C)O[C@]1(C)[C@H]1CC=C2C3=CC(=O)N[C@@H]4C[C@H]5OC(C)(C)O[C@H]5C[C@]4(C)[C@H]3CC[C@@]21C`, the CI came to 0.57.

A short description of another assay: Synergistic cytotoxicity against mouse L5178 cells assessed as combination index at ED75 using 37.5:1 test compound to doxorubicin ratio after 48 hrs by MTT-based checkerboard microplate method. It counts as functional. A digest of the protocol:
as §1
Take `CC(C)(O)CC[C@H]1OC(C)(C)O[C@]1(C)[C@H]1CC=C2C3=CC(=O)N[C@@H]4C[C@H]5OC(C)(C)O[C@H]5C[C@]4(C)[C@H]3CC[C@@]21C`: the CI is on record as 0.51.

The nature of the next assay: Synergistic cytotoxicity against mouse L5178 cells assessed as combination index at ED90 using 37.5:1 test compound to doxorubicin ratio after 48 hrs by MTT-based checkerboard microplate method. It counts as functional. An outline of the steps:
as §1
On to `CC(C)(O)CC[C@H]1OC(C)(C)O[C@]1(C)[C@H]1CC=C2C3=CC(=O)N[C@@H]4C[C@H]5OC(C)(C)O[C@H]5C[C@]4(C)[C@H]3CC[C@@]21C`, for which the CI came out at 0.46.

Another assay in a line: Synergistic cytotoxicity against mouse L5178 cells assessed as combination index at ED50 using 75:1 test compound to doxorubicin ratio after 48 hrs by MTT-based checkerboard microplate method. The assay is classed as functional. A digest of the protocol: as §1
As for `CC(C)(O)CC[C@H]1OC(C)(C)O[C@]1(C)[C@H]1CC=C2C3=CC(=O)N[C@@H]4C[C@H]5OC(C)(C)O[C@H]5C[C@]4(C)[C@H]3CC[C@@]21C`, the CI came out at 0.62.

A further assay in a line: Synergistic cytotoxicity against mouse L5178 cells assessed as combination index at ED75 using 75:1 test compound to doxorubicin ratio after 48 hrs by MTT-based checkerboard microplate method. The assay is classed as functional. A digest of the protocol: as §1
As for `CC(C)(O)CC[C@H]1OC(C)(C)O[C@]1(C)[C@H]1CC=C2C3=CC(=O)N[C@@H]4C[C@H]5OC(C)(C)O[C@H]5C[C@]4(C)[C@H]3CC[C@@]21C`, the CI is on record as 0.52.

The nature of a further assay: Synergistic cytotoxicity against mouse L5178 cells assessed as combination index at ED90 using 75:1 test compound to doxorubicin ratio after 48 hrs by MTT-based checkerboard microplate method. The assay is classed as functional. An outline of the steps:
as §1
For `CC(C)(O)CC[C@H]1OC(C)(C)O[C@]1(C)[C@H]1CC=C2C3=CC(=O)N[C@@H]4C[C@H]5OC(C)(C)O[C@H]5C[C@]4(C)[C@H]3CC[C@@]21C`, the CI came out at 0.43.

The nature of the next assay: Synergistic cytotoxicity against mouse L5178 cells expressing human ABCB1 assessed as combination index at ED50 using 60:1 test compound to doxorubicin ratio after 48 hrs by MTT-based checkerboard microplate method. The assay is classed as functional. An outline of the steps:
as §1
As for `CC(C)(O)CC[C@H]1OC(C)(C)O[C@]1(C)[C@H]1CC=C2C3=CC(=O)N[C@@H]4C[C@H]5OC(C)(C)O[C@H]5C[C@]4(C)[C@H]3CC[C@@]21C`, the CI turned out to be 0.2.

A short description of the next assay: Synergistic cytotoxicity against mouse L5178 cells expressing human ABCB1 assessed as combination index at ED75 using 60:1 test compound to doxorubicin ratio after 48 hrs by MTT-based checkerboard microplate method. The assay is classed as functional. An outline of the steps: as §1
As to `CC(C)(O)CC[C@H]1OC(C)(C)O[C@]1(C)[C@H]1CC=C2C3=CC(=O)N[C@@H]4C[C@H]5OC(C)(C)O[C@H]5C[C@]4(C)[C@H]3CC[C@@]21C`, the CI turned out to be 0.17.

A further assay is described as follows: Synergistic cytotoxicity against mouse L5178 cells expressing human ABCB1 assessed as combination index at ED90 using 60:1 test compound to doxorubicin ratio after 48 hrs by MTT-based checkerboard microplate method. It counts as functional. A digest of the protocol:
as §1
As to `CC(C)(O)CC[C@H]1OC(C)(C)O[C@]1(C)[C@H]1CC=C2C3=CC(=O)N[C@@H]4C[C@H]5OC(C)(C)O[C@H]5C[C@]4(C)[C@H]3CC[C@@]21C`, the CI is recorded as 0.15.

A short description of another assay: Synergistic cytotoxicity against mouse L5178 cells assessed as combination index at ED50 using 300:1 test compound to doxorubicin ratio after 48 hrs by MTT-based checkerboard microplate method. The assay is classed as functional. An outline of the steps: as §1
`CC(C)(O)CC[C@H]1OC(C)(C)O[C@]1(C)[C@H]1CC=C2C3=CC(=O)N[C@@H]4C[C@H]5OC(C)(C)O[C@H]5C[C@]4(C)[C@H]3CC[C@@]21C`: the CI turned out to be 0.43.

A short description of a further assay: Synergistic cytotoxicity against mouse L5178 cells assessed as combination index at ED75 using 300:1 test compound to doxorubicin ratio after 48 hrs by MTT-based checkerboard microplate method. The assay is classed as functional. A digest of the protocol: as §1
In the case of `CC(C)(O)CC[C@H]1OC(C)(C)O[C@]1(C)[C@H]1CC=C2C3=CC(=O)N[C@@H]4C[C@H]5OC(C)(C)O[C@H]5C[C@]4(C)[C@H]3CC[C@@]21C`, the CI is on record as 0.46.

A short description of the next assay: Synergistic cytotoxicity against mouse L5178 cells assessed as combination index at ED90 using 300:1 test compound to doxorubicin ratio after 48 hrs by MTT-based checkerboard microplate method. The assay is classed as functional. An outline of the steps: as §1
For the compound `CC(C)(O)CC[C@H]1OC(C)(C)O[C@]1(C)[C@H]1CC=C2C3=CC(=O)N[C@@H]4C[C@H]5OC(C)(C)O[C@H]5C[C@]4(C)[C@H]3CC[C@@]21C`, the CI is 0.5.

The next assay in a line: Synergistic cytotoxicity against mouse L5178 cells assessed as combination index at ED50 using 600:1 test compound to doxorubicin ratio after 48 hrs by MTT-based checkerboard microplate method. It counts as functional. A digest of the protocol: as §1
On to `CC(C)(O)CC[C@H]1OC(C)(C)O[C@]1(C)[C@H]1CC=C2C3=CC(=O)N[C@@H]4C[C@H]5OC(C)(C)O[C@H]5C[C@]4(C)[C@H]3CC[C@@]21C`, for which the CI is given as 0.58.

The next assay is described as follows: Synergistic cytotoxicity against mouse L5178 cells assessed as combination index at ED75 using 600:1 test compound to doxorubicin ratio after 48 hrs by MTT-based checkerboard microplate method. The assay is classed as functional. An outline of the steps:
as §1
For `CC(C)(O)CC[C@H]1OC(C)(C)O[C@]1(C)[C@H]1CC=C2C3=CC(=O)N[C@@H]4C[C@H]5OC(C)(C)O[C@H]5C[C@]4(C)[C@H]3CC[C@@]21C`, the CI worked out at 0.63.

A further assay can be described thus: Synergistic cytotoxicity against mouse L5178 cells assessed as combination index at ED90 using 600:1 test compound to doxorubicin ratio after 48 hrs by MTT-based checkerboard microplate method. The assay is classed as functional. A digest of the protocol:
as §1
`CC(C)(O)CC[C@H]1OC(C)(C)O[C@]1(C)[C@H]1CC=C2C3=CC(=O)N[C@@H]4C[C@H]5OC(C)(C)O[C@H]5C[C@]4(C)[C@H]3CC[C@@]21C`: the CI is reported as 0.67.
